ChEMBL document CHEMBL1926588, “Sulfur and selenium derivatives of quinazoline and pyrido[2,3-d]pyrimidine: synthesis and study of their potential cytotoxic activity in vitro” (Eur J Med Chem, 2012)

What was measured:
[1] = tested on: MCF7; assay: Cytotoxicity against human MCF7 cells after 72 hrs by MTT assay; format: functional; settings: MCF7, 72 h
Method in brief: (§1)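 MTT read-out after 72 h exposure at 37 °C in humidified 5% CO2, with five concentrations between 0.01 and 100. GI50 is 50% growth reduction versus untreated controls, TGI is complete growth inhibition, and LC50 is the concentration killing 50% of cells. Minimum three independent experiments.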

[2] = Cytotoxicity against human HTB-54 cells after 72 hrs by MTT assay; format: functional; settings: HTB-54, 72 h; for CC50: read-out: LC50 (the source's name); method in brief: as §1
[3] = Cytotoxicity against human BEAS2B cells after 72 hrs by MTT assay; format: cell-based, BEAS-2B; settings: for GI50 at 72 h: BEAS2B cells; for LC50 / TGI: beas-2b, 72 h; method in brief: as §1
[4] = tested on: HT-29; assay: Cytotoxicity against human HT-29 cells after 72 hrs by MTT assay; format: functional; settings: HT-29, 72 h; for CC50: read-out: LC50 (the source's name); method in brief: as §1
[5] = tested on: CCRF-CEM; assay: Cytotoxicity against human CCRF-CEM cells after 72 hrs by MTT assay; format: functional; settings: for CC50: read-out: LC50 (the source's name); method in brief: as §1
[6] = Cytotoxicity against human 184B5 cells after 72 hrs by MTT assay; format: cell-based; settings: for GI50 at 72 h: 184B5 cells; for LC50 / TGI: 184b5, 72 h; method in brief: as §1

| Structure (SMILES) | GI50 [1] [µM] | LC50 [1] [µM] | TGI [1] [µM] | GI50 [2] [µM] | TGI [2] [µM] | CC50 [2] [µM] | GI50 at 72 h [3] [µM] | LC50 [3] [µM] | TGI [3] [µM] | GI50 [4] [µM] | TGI [4] [µM] | CC50 [4] [µM] | GI50 [5] [µM] | TGI [5] [µM] | CC50 [5] [µM] | GI50 at 72 h [6] [µM] | LC50 [6] [µM] | TGI [6] [µM] |
| --- | --- | --- | --- | --- | --- | --- | --- | --- | --- | --- | --- | --- | --- | --- | --- | --- | --- | --- |
| CSc1nc(NCCCCCO)c2ccccc2n1 | 62 | > 100 | > 100 | 31.4 | 71.4 | > 100 | 39.3 | > 100 | 99.35 | > 100 | > 100 | > 100 | > 100 | > 100 | > 100 | 49.9 | > 100 | > 100 |
| CCCCC[Se]c1nc(N)c2ccccc2n1 | 28.6 | 90.4 | 59.5 | 34.6 | 84 | > 100 | 52.2 | > 100 | > 100 | 40.3 | > 100 | > 100 | 34.8 | 68 | > 100 | 15.3 | 71.85 | 43.6 |
| [SeH]c1nc(NCc2ccccc2)c2ccccc2n1 | > 100 | > 100 | > 100 | 31.2 | > 100 | > 100 | 3.54 | > 100 | > 100 | 62.2 | > 100 | > 100 | > 100 | > 100 | > 100 | 20.8 | > 100 | 63.63 |
| C[Se]c1nc(N)c2cccnc2n1 | 43 | > 100 | > 100 | 78.2 | > 100 | > 100 | 39.7 | > 100 | 90.81 | 44.1 | 77.3 | > 100 | 68.4 | > 100 | > 100 | 45.5 | > 100 | 87.15 |
| Sc1nc(NCc2ccccc2)c2ccccc2n1 | 27.2 | > 100 | > 100 | 15.2 | > 100 | > 100 | 66.3 | > 100 | > 100 | 10.1 | 63.5 | > 100 | 82.4 | > 100 | > 100 | 49.6 | > 100 | > 100 |
| CSc1ccc(CNc2nc([SeH])nc3ccccc23)cc1 | 48.1 | > 100 | > 100 | 45.5 | > 100 | > 100 | 0.41 | > 100 | 58.21 | 42.9 | > 100 | > 100 | 71.9 | > 100 | > 100 | 6.84 | > 100 | 86.27 |
| CSc1nc(NCCCc2ccccc2)c2ccccc2n1 | 77.2 | > 100 | > 100 | 50.6 | > 100 | > 100 | 73.4 | > 100 | > 100 | 19.6 | 89.5 | > 100 | 39.5 | 87.8 | > 100 | 6.77 | > 100 | > 100 |
| C[Se]c1nc(NCc2ccccc2)c2ccccc2n1 | 15.8 | > 100 | 67 | 74.6 | > 100 | > 100 | 0.57 | 78.3 | 36.96 | 42.8 | 81 | > 100 | 39.8 | 61.6 | 83.5 | 3.72 | 73.66 | 12.41 |
| CSc1nc(NCc2ccccc2)c2ccccc2n1 | 41.5 | > 100 | 82.8 | 37.9 | 82.3 | > 100 | 38.9 | > 100 | 88.24 | 36.5 | > 100 | > 100 | 87.9 | > 100 | > 100 | 28.9 | > 100 | > 100 |
| Nc1nc([SeH])nc2ccccc12 | 0.15 | > 100 | > 100 | 0.04 | 3.63 | > 100 | 0.08 | > 100 | > 100 | 52.2 | > 100 | > 100 | 25.7 | 52.4 | 79.1 | 0.69 | 80.37 | 36.65 |
| CSc1nc(NCc2ccc([Se]C)cc2)c2ccccc2n1 | 36.4 | > 100 | > 100 | 57 | > 100 | > 100 | 73.5 | > 100 | > 100 | > 100 | > 100 | > 100 | 63.3 | > 100 | > 100 | 70.3 | > 100 | > 100 |
| C[Se]c1nc(N)c2ccccc2n1 | 46.5 | > 100 | > 100 | 18 | 88.7 | > 100 | 23.6 | 85.52 | 54.56 | 27.6 | 74.8 | > 100 | 65.1 | > 100 | > 100 | 24.4 | 93.68 | 59.04 |
| COc1ccc(CNc2nc(SC)nc3ccccc23)cc1 | 30.9 | > 100 | 85.1 | 93.7 | > 100 | > 100 | 21.7 | > 100 | 96.24 | 70.2 | > 100 | > 100 | 93.7 | > 100 | > 100 | 85.6 | > 100 | > 100 |
| Nc1nc([SeH])nc2ncccc12 | 37.3 | > 100 | > 100 | 44.3 | 96.6 | > 100 | 5.89 | > 100 | 87.73 | 36.3 | 89.6 | > 100 | 30.9 | 61.5 | 92.1 | 5.2 | 74.98 | 31.05 |
| CCCCC[Se]c1nc(N)c2cccnc2n1 | 22.7 | 85 | 53.8 | 8.78 | 51 | 98.5 | 16.3 | 73.48 | 44.89 | 5.91 | 20 | 62.1 | 12.9 | 42.8 | 72.6 | 10.3 | 70.14 | 40.23 |
